# Data published in ChEMBL document CHEMBL4689842, “EUbOPEN Chemogenomics Library wave 1” (2021).
# Tested on: U2OS
# Test: Multiplex assay against U2OS
# Type: toxicity, cell-based
# Conditions: human
# Outline: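 Phenotypes for tubulin, mitochondrial mass and membrane permeability are expressed as per cents of healthy-nucleus cells. Cells were stained live at seeding with Hoechst33342, BioTracker Green Microtubule Cytoskeleton Dye, MitoTracker Red and Annexin V Alexa Fluor 680, then imaged after compound addition on a CQ1 microscope at 37°C and 5% CO2. Machine-learning gating in CellPathfinder separated Hoechst high-intensity objects from normal cells, divided normal cells by nuclear state (healthy, pyknosed, fragmented) and divided pyknosed cells into mitotic or apoptotic.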
# [1] = 12 h, 1 µM, compound concentration 1 uM, replicate 1
# [2] = 12 h, 1 µM, compound concentration 1 uM, replicate 2
# [3] = 12 h, 10 µM, compound concentration 10 uM, replicate 1
# [4] = 12 h, 10 µM, compound concentration 10 uM, replicate 2
# [5] = 24 h, 1 µM, compound concentration 1 uM, replicate 1
# [6] = 24 h, 1 µM, compound concentration 1 uM, replicate 2
# [7] = 24 h, 10 µM, compound concentration 10 uM, replicate 1
# [8] = 24 h, 10 µM, compound concentration 10 uM, replicate 2
compound,measurement,setting,value
CCn1cc(-c2ccnc3[nH]c(-c4cccc(CN(C)C)c4)cc23)c(-c2ccc(NC(=O)N(C)C)cc2)n1 [GSK-1070916],Population Apoptotic (%),[1],25%
same,Population Fragmented Nuclei (%),[1],4%
same,Population Healthy Nuclei (%),[1],91%
same,Population Hoechst High Intensity Objects (%),[1],2%
same,Population Membrane Permeable-Phenotype (%),[1],28%
same,Population Mitochondria Different-Phenotype (%),[1],17%
same,Population Mitotic Cells (%),[1],75%
same,Population Normal (%),[1],97%
same,Population Pyknosed Nuclei (%),[1],3%
same,Population Tubulin-Different-Phenotype (%),[1],24%
same,Total Cell Count,[1],141
same,Population Apoptotic (%),[2],100%
same,Population Fragmented Nuclei (%),[2],12%
same,Population Healthy Nuclei (%),[2],86%
same,Population Hoechst High Intensity Objects (%),[2],14%
same,Population Membrane Permeable-Phenotype (%),[2],30%
same,Population Mitochondria Different-Phenotype (%),[2],35%
same,Population Mitotic Cells (%),[2],0%
same,Population Normal (%),[2],85%
same,Population Pyknosed Nuclei (%),[2],1%
same,Population Tubulin-Different-Phenotype (%),[2],26%
same,Total Cell Count,[2],97
same,Population Apoptotic (%),[3],50%
same,Population Fragmented Nuclei (%),[3],12%
same,Population Healthy Nuclei (%),[3],62%
same,Population Hoechst High Intensity Objects (%),[3],9%
same,Population Membrane Permeable-Phenotype (%),[3],32%
same,Population Mitochondria Different-Phenotype (%),[3],44%
same,Population Mitotic Cells (%),[3],49%
same,Population Normal (%),[3],90%
same,Population Pyknosed Nuclei (%),[3],24%
same,Population Tubulin-Different-Phenotype (%),[3],99%
same,Total Cell Count,[3],207
same,Population Apoptotic (%),[4],48%
same,Population Fragmented Nuclei (%),[4],24%
same,Population Healthy Nuclei (%),[4],48%
same,Population Hoechst High Intensity Objects (%),[4],16%
same,Population Membrane Permeable-Phenotype (%),[4],37%
same,Population Mitochondria Different-Phenotype (%),[4],67%
same,Population Mitotic Cells (%),[4],51%
same,Population Normal (%),[4],83%
same,Population Pyknosed Nuclei (%),[4],27%
same,Population Tubulin-Different-Phenotype (%),[4],100%
same,Total Cell Count,[4],76
same,Population Apoptotic (%),[5],38%
same,Population Fragmented Nuclei (%),[5],6%
same,Population Healthy Nuclei (%),[5],81%
same,Population Hoechst High Intensity Objects (%),[5],2%
same,Population Membrane Permeable-Phenotype (%),[5],15%
same,Population Mitochondria Different-Phenotype (%),[5],27%
same,Population Mitotic Cells (%),[5],61%
same,Population Normal (%),[5],97%
same,Population Pyknosed Nuclei (%),[5],12%
same,Population Tubulin-Different-Phenotype (%),[5],15%
same,Total Cell Count,[5],141
same,Population Apoptotic (%),[6],40%
same,Population Fragmented Nuclei (%),[6],8%
same,Population Healthy Nuclei (%),[6],83%
same,Population Hoechst High Intensity Objects (%),[6],18%
same,Population Membrane Permeable-Phenotype (%),[6],22%
same,Population Mitochondria Different-Phenotype (%),[6],63%
same,Population Mitotic Cells (%),[6],60%
same,Population Normal (%),[6],81%
same,Population Pyknosed Nuclei (%),[6],8%
same,Population Tubulin-Different-Phenotype (%),[6],18%
same,Total Cell Count,[6],92
same,Population Apoptotic (%),[7],65%
same,Population Fragmented Nuclei (%),[7],13%
same,Population Healthy Nuclei (%),[7],45%
same,Population Hoechst High Intensity Objects (%),[7],16%
same,Population Membrane Permeable-Phenotype (%),[7],50%
same,Population Mitochondria Different-Phenotype (%),[7],85%
same,Population Mitotic Cells (%),[7],34%
same,Population Normal (%),[7],83%
same,Population Pyknosed Nuclei (%),[7],40%
same,Population Tubulin-Different-Phenotype (%),[7],98%
same,Total Cell Count,[7],216
same,Population Apoptotic (%),[8],64%
same,Population Fragmented Nuclei (%),[8],17%
same,Population Healthy Nuclei (%),[8],36%
same,Population Hoechst High Intensity Objects (%),[8],18%
same,Population Membrane Permeable-Phenotype (%),[8],63%
same,Population Mitochondria Different-Phenotype (%),[8],87%
same,Population Mitotic Cells (%),[8],35%
same,Population Normal (%),[8],81%
same,Population Pyknosed Nuclei (%),[8],45%
same,Population Tubulin-Different-Phenotype (%),[8],100%
same,Total Cell Count,[8],72
